Experimental data reported in ChEMBL document CHEMBL1140861, “Short antisense oligonucleotides with novel 2'-4' conformationaly restricted nucleoside analogues show improved potency without increased toxicity in animals” (J Med Chem, 2009).
The source made the active and inactive calls. No cut-off for these calls is given here.

Legend:
Homo sapiens = experiment: Decrease in low density lipoprotein cholesterol level in normal human at 50 to 400 […] by standard enzyme-based colorimetric assay; type: functional, organism-based; parameters: scale not given: the % may be the effect or the level left
Mus musculus [1] = experiment: Hepatotoxicity in BALB/c mouse assessed as increase in liver ALT level at 35 mg/kg, ip after 72 hrs; type: toxicity, organism-based; parameters: dose 35 mg/kg, route intraperitoneal; settings: in vivo
Method in brief: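 Single ip injection of 35 mg/kg ASO into male Balb/c mice, 6 weeks old, n = 4 per group, saline control; sacrificed 72 h after dosing and ALT recorded; ANOVA with Tukey's post hoc test.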

Mus musculus [2] = experiment: Reduction of PTEN mRNA level in BALB/c mouse liver at 37 mg/kg, ip after 72 hrs; type: functional, organism-based; parameters: dose 37 mg/kg
Mus musculus [3] = experiment: Reduction of PTEN mRNA level in BALB/c mouse liver at 60 mg/kg, ip after 72 hrs; type: functional, organism-based; parameters: dose 60 mg/kg
Mus musculus [4] = experiment: Hepatotoxicity in BALB/c mouse assessed as increase in liver ALT level at 35 mg/kg, ip after 72 hrs; settings: in vivo
Mus musculus [5] = experiment: as above; settings: in vivo; remark: listed apart in the source
Mus musculus [6] = experiment: Hepatotoxicity in BALB/c mouse assessed as increase in liver ALT level at 0.5 mg/kg, ip administered twice a week for 3 weeks measured after 72 hrs of last dose; type: toxicity, organism-based; parameters: dose 0.5 mg/kg, route intraperitoneal; settings: in vivo
Method in brief: (§1)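 Male Balb/c mice, 6 weeks old, dosed ip twice weekly for 3 weeks at 0.5, 1.5, 4.7 and 15 mg/kg (two ASOs) or 0.7, 2.3, 7.2 and 23 mg/kg (MOE control); sacrificed 72 h after last dose; ALT, liver PTEN mRNA, liver and spleen weights and body weight gain assessed; ED50 derived; errors as sd.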

Mus musculus [7] = experiment: Hepatotoxicity in BALB/c mouse assessed as increase in liver ALT level at 1.5 mg/kg, ip administered twice a week for 3 weeks measured after 72 hrs of last dose; type: toxicity, organism-based; parameters: dose 1.5 mg/kg, route intraperitoneal; settings: in vivo; method in brief: as §1
Mus musculus [8] = experiment: Hepatotoxicity in BALB/c mouse assessed as increase in liver ALT level at 4.7 mg/kg, ip administered twice a week for 3 weeks measured after 72 hrs of last dose; type: toxicity, organism-based; parameters: dose 4.7 mg/kg, route intraperitoneal; settings: in vivo; method in brief: as §1
Mus musculus [9] = experiment: Hepatotoxicity in BALB/c mouse assessed as increase in liver ALT level at 15 mg/kg, ip administered twice a week for 3 weeks measured after 72 hrs of last dose; type: toxicity, organism-based; parameters: dose 15 mg/kg, route intraperitoneal; settings: in vivo; method in brief: as §1
Mus musculus [10] = experiment: Toxicity in BALB/c mouse assessed as reduction in body weight at 0.5 mg/kg, ip administered twice a week for 3 weeks measured after 72 hrs of last dose; type: organism-based; parameters: dose 0.5 mg/kg, route intraperitoneal; settings: in vivo; method in brief: as §1
Mus musculus [11] = experiment: Toxicity in BALB/c mouse assessed as reduction in body weight at 1.5 mg/kg, ip administered twice a week for 3 weeks measured after 72 hrs of last dose; type: organism-based; parameters: dose 1.5 mg/kg, route intraperitoneal; settings: in vivo; method in brief: as §1
Mus musculus [12] = experiment: Toxicity in BALB/c mouse assessed as reduction in body weight at 4.7 mg/kg, ip administered twice a week for 3 weeks measured after 72 hrs of last dose; type: organism-based; parameters: dose 4.7 mg/kg, route intraperitoneal; settings: in vivo; method in brief: as §1
Mus musculus [13] = experiment: Toxicity in BALB/c mouse assessed as reduction in body weight at 15 mg/kg, ip administered twice a week for 3 weeks measured after 72 hrs of last dose; type: organism-based; parameters: dose 15 mg/kg, route intraperitoneal; settings: in vivo; method in brief: as §1
Mus musculus [14] = species: Mus musculus; experiment: Binding affinity to mouse PTEN mRNA assessed as melting temperature
Method in brief: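 Tm of ASO–RNA duplex, i.e. melting temperature of the ASO hybridised to its complementary RNA.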

bEND = experiment: Reduction in mouse PTEN mRNA level expressed in mouse bEND cells; type: functional, cell-based
Method in brief: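 bEND mouse brain endothelial cells transfected with ASO using lipofectin; PTEN mRNA reduction measured over a dose range; IC50 taken from dose-response curves.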

Mus musculus [15] = experiment: Reduction of PTEN mRNA level in ip dosed BALB/c mouse liver after 72 hrs; type: functional
Mus musculus [16] = experiment: Reduction of PTEN level in ip dosed BALB/c mouse liver at 37 mg/kg by Western blot analysis; type: functional, organism-based; parameters: dose 37 mg/kg
Mus musculus [17] = experiment: Metabolic stability in BALB/c mouse liver assessed as antisense oligonucleotide level at 18 mg/kg; type: ADME, organism-based; parameters: dose 18 mg/kg; settings: in vivo

`COCCO[C@@H]1[C@H](SP(=O)(O)OC[C@H]2O[C@@H](n3cc(C)c(=O)[nH]c3=O)[C@H](OCCOC)[C@@H]2SP(=O)(O)OC[C@H]2O[C@@H](n3cc(C)c(N)nc3=O)[C@H](OCCOC)[C@@H]2SP(=O)(O)OC[C@H]2O[C@@H](n3cnc4c(N)ncnc43)C[C@@H]2SP(=O)(O)OC[C@H]2O[C@@H](n3cnc4c(=O)[nH]c(N)nc43)C[C@@H]2SP(=O)(O)OC[C@H]2O[C@@H](n3cc(C)c(=O)[nH]c3=O)C[C@@H]2SP(=O)(O)OC[C@H]2O[C@@H](n3cc(C)c(N)nc3=O)C[C@@H]2SP(=O)(O)OC[C@H]2O[C@@H](n3cc(C)c(=O)[nH]c3=O)C[C@@H]2SP(=O)(O)OC[C@H]2O[C@@H](n3cnc4c(=O)[nH]c(N)nc43)C[C@@H]2SP(=O)(O)OC[C@H]2O[C@@H](n3cc(C)c(N)nc3=O)C[C@@H]2SP(=O)(O)OC[C@H]2O[C@@H](n3cc(C)c(=O)[nH]c3=O)C[C@@H]2SP(=O)(O)OC[C@H]2O[C@@H](n3cc(C)c(=O)[nH]c3=O)C[C@@H]2SP(=O)(O)OC[C@H]2O[C@@H](n3cc(C)c(N)nc3=O)C[C@@H]2SP(=O)(O)OC[C@H]2O[C@@H](n3cnc4c(=O)[nH]c(N)nc43)[C@H](OCCOC)[C@@H]2SP(=O)(O)OC[C@@H]2O[C@H](n3cc(C)c(N)nc3=O)[C@@H](OCCOC)[C@H]2SP(=O)(O)OC[C@@H]2O[C@H](n3cnc4c(N)ncnc43)[C@@H](OCCOC)[C@H]2SP(=O)(O)OC[C@@H]2O[C@H](n3cc(C)c(N)nc3=O)[C@@H](OCCOC)[C@H]2SP(=O)(O)OC[C@@H]2O[C@H](n3cc(C)c(N)nc3=O)[C@@H](OCCOC)[C@H]2O)[C@@H](COP(=O)(O)S[C@H]2[C@@H](OCCOC)[C@H](n3cc(C)c(N)nc3=O)O[C@@H]2COP(=O)(O)S[C@H]2[C@@H](OCCOC)[C@H](n3cnc4c(=O)[nH]c(N)nc43)O[C@@H]2CO)O[C@H]1n1cc(C)c(N)nc1=O` showed an Activity (Homo sapiens) of 6%.

With `Cc1cn([C@@H]2O[C@@]3(COP(O)(=S)O[C@@H]4[C@@H](OP(O)(=S)OC[C@H]5O[C@@H](n6cc(C)c(=O)[nH]c6=O)[C@H](O)[C@@H]5OP(O)(=S)OC[C@H]5O[C@@H](n6cnc7c(=O)[nH]c(N)nc76)[C@H](O)[C@@H]5OP(O)(=S)OC[C@H]5O[C@@H](n6cnc7c(=O)[nH]c(N)nc76)[C@H](O)[C@@H]5OP(O)(=S)OC[C@H]5O[C@@H](n6ccc(N)nc6=O)[C@H](O)[C@@H]5OP(O)(=S)OC[C@H]5O[C@@H](n6cc(C)c(=O)[nH]c6=O)[C@H](O)[C@@H]5OP(O)(=S)OC[C@H]5O[C@@H](n6cnc7c(=O)[nH]c(N)nc76)[C@H](O)[C@@H]5OP(O)(=S)OC[C@H]5O[C@@H](n6ccc(N)nc6=O)[C@H](O)[C@@H]5OP(O)(=S)OC[C@H]5O[C@@H](n6cnc7c(N)ncnc76)[C@H](O)[C@@H]5OP(O)(=S)OC[C@H]5O[C@@H](n6cnc7c(=O)[nH]c(N)nc76)[C@H](O)[C@@H]5OP(O)(=S)OC[C@@]56CO[C@@H]([C@H](n7cc(C)c(N)nc7=O)O5)[C@@H]6OP(O)(=S)OC[C@@]56CO[C@@H]([C@H](n7cc(C)c(=O)[nH]c7=O)O5)[C@@H]6O)O[C@@H](n5cnc6c(N)ncnc65)[C@@H]4O)CO[C@@H]2[C@@H]3OP(O)(=S)OC[C@@]23CO[C@@H]([C@H](n4cc(C)c(=O)[nH]c4=O)O2)[C@@H]3O)c(=O)nc1N` (some centres undefined) the Activity (Mus musculus [1]) was “Toxic”, the Activity (Mus musculus [2]) was “Active” and the Activity (Mus musculus [3]) was “Active”. The Activity (Mus musculus [4]) was “Toxic” and the Activity (Mus musculus [5]) was “Toxic”.

`Cc1cn([C@@H]2O[C@@]3(COP(O)(=S)O[C@H]4[C@H]5O[C@H](C)[C@]4(COP(O)(=S)O[C@H]4C[C@H](n6cc(C)c(=O)[nH]c6=O)O[C@@H]4COP(O)(=S)O[C@H]4[C@@H](O)[C@H](n6cnc7c6N=CNC7N)O[C@@H]4COP(O)(=S)O[C@H]4[C@@H](O)[C@H](n6cnc7c(=O)[nH]c(N)nc76)O[C@@H]4COP(O)(=S)O[C@H]4[C@@H](O)[C@H](n6ccc(N)nc6=O)O[C@@H]4COP(O)(=S)O[C@H]4[C@@H](O)[C@H](n6cnc7c(N)ncnc76)O[C@@H]4COP(O)(=S)O[C@H]4[C@@H](O)[C@H](n6ccc(N)nc6=O)O[C@@H]4COP(O)(=S)O[C@H]4[C@@H](O)[C@H](n6cc(C)c(=O)[nH]c6=O)O[C@@H]4COP(O)(=S)O[C@H]4[C@@H](O)[C@H](n6cnc7c(=O)[nH]c(N)nc76)O[C@@H]4COP(O)(=S)O[C@H]4[C@@H](O)[C@H](n6cnc7c(=O)[nH]c(N)nc76)O[C@@H]4COP(O)(=S)O[C@H]4[C@@H](O)[C@H](n6ccc(N)nc6=O)O[C@@H]4COP(O)(=S)O[C@H]4[C@H]6O[C@H](C)[C@]4(COP(O)(=S)O[C@H]4[C@H]7O[C@H](C)[C@]4(CO)O[C@H]7n4ccc(=O)[nH]c4=O)O[C@H]6n4cc(C)c(N)nc4=O)O[C@H]5n4ccc(=O)[nH]c4=O)[C@@H](C)O[C@@H]2[C@@H]3O)c(=O)nc1N` (some centres undefined) was tested, and the Activity (Mus musculus [6]) was “Toxic”, the Activity (Mus musculus [7]) was “Toxic” and the Activity (Mus musculus [8]) was “Toxic”. The Activity (Mus musculus [9]) was “Toxic”, the Activity (Mus musculus [10]) was “Toxic” and the Activity (Mus musculus [11]) was “Toxic”. The Activity (Mus musculus [12]) was “Toxic”, the Activity (Mus musculus [13]) was “Toxic” and the Tm (Mus musculus [14]) was 58.9 °C. For the same compound, the IC50 (bEND) was 10.3 nM, the ED50 (Mus musculus [15]) was 13 mg/kg and the Activity (Mus musculus [16]) was “Active”. It also gave a Stability (Mus musculus [17]) of 25 µg/g.
